Calls of active or inactive are those of the source.
How the values were obtained:
[1] = Reversible inhibition of Enterovirus 71 3C protease assessed as overall inhibition constant using NMA-IEALFQGPPK(DNP)FR as substrate pre-incubated for 30 mins followed by substrate addition and measured over 30 mins by fluorescence method; parameters: species or system Enterovirus A71
Enterovirus A71 [2] = assay: Antiviral activity against pseudotyped Enterovirus A71 infected in human muscular rhabdomyosarcoma cells treated prior to viral infection and measured after 24 hrs by luminescence method; type: functional, organism-based; settings: Enterovirus A
Enterovirus A71 [3] = assay: Irreversible covalent inhibition of Enterovirus 71 3C protease up to 80 uM using NMA-IEALFQGPPK(DNP)FR as substrate by fluorescence method; settings: TDE = time-dependent effect
Enterovirus A71 [4] = assay: Irreversible covalent inhibition of Enterovirus 71 3C protease assessed as Kinact/Ki ratio using NMA-IEALFQGPPK(DNP)FR as substrate and measured for 1 to 1.5 hrs by fluorescence method
Enterovirus A71 [5] = assay: Irreversible covalent inhibition of Enterovirus 71 3C protease assessed as steady-state velocity approaching zero up to 64 uM using NMA-IEALFQGPPK(DNP)FR as substrate by fluorescence method
[6] = target: T1, Calpain-1 catalytic subunit (Homo sapiens) (UniProt P07384); assay: Inhibition of human Calpain1 at 50 uM using Ac-LLY-AFC as substrate preincubated for 5 mins followed by substrate addition and measured after 10 mins by fluorescence method relative to control
T1 sequence (whole entry): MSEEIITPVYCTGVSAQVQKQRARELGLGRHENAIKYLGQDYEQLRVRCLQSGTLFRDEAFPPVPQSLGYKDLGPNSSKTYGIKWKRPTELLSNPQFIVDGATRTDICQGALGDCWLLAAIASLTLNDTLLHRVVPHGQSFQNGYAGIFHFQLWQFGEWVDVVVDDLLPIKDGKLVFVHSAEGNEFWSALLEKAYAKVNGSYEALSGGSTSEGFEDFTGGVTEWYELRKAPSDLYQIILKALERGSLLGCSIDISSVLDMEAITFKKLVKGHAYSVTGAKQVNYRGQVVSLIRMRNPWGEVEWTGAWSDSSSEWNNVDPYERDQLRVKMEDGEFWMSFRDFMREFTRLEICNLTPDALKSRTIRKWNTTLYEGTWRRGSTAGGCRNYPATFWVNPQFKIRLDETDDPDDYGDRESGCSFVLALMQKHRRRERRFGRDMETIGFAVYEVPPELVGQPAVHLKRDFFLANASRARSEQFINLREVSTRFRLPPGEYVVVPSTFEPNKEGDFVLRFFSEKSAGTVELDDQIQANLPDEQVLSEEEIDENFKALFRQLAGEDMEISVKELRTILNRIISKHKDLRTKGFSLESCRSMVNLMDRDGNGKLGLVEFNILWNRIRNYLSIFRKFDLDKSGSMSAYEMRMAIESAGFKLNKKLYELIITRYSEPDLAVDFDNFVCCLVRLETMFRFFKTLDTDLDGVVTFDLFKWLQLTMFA

RD = assay: Cytotoxicity against human RD cells at 100 uM after 24 hrs by WST-1 assay relative to control; type: cell-based
[7] = target: T2, Cathepsin K (Homo sapiens) (UniProt P43235); assay: Inhibition of human Cathepsin K at 50 uM using Ac-LR-AFC as substrate preincubated for 10 to 15 mins followed by substrate addition and measured for 30 to 60 mins by fluorescence method relative to control
T2 sequence (whole entry): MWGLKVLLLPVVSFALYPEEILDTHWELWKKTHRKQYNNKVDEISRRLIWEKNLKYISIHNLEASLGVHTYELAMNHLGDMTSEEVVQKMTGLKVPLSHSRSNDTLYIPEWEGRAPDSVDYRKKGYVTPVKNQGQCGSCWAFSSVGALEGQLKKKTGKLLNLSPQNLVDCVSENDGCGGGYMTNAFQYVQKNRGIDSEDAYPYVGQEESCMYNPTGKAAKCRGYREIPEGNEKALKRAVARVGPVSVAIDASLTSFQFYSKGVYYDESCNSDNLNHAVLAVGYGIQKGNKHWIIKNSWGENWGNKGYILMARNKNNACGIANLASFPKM

[8] = target: Chymotrypsinogen A (Bos taurus) (UniProt P00766); assay: Inhibition of bovine pancreas alpha-chymotrypsin at 50 uM after 30 mins using N-Succinyl-L-phenylalanine- p-nitroanilide measured for 30 mins
Enterovirus A71 [9] = assay: Inhibition of Enterovirus 71 3C protease in presence of glutathione
Enterovirus A71 [10] = assay: Inhibition of Enterovirus 71 3C protease in presence of ethanolamine
Enterovirus A71 [11] = assay: Antiviral activity against pseudotyped FY Enterovirus A71 harboring luciferase reporter gene infected in HEK-293T cells in presence of glutathione by Bright-Glo Luciferase Assay; type: functional, organism-based
Enterovirus A71 [12] = assay: Inhibition of Enterovirus 71 3C protease in presence of lysine
Enterovirus A71 [13] = assay: Binding affinity to Enterovirus 71 3C protease assessed as enzyme-compound covalent adduct formation via Cys147 residue by measuring ratio of peak intensity of covalently modified to unmodified protein at 10 to 20 equivalent after 1 hr by HPLC-ESI/MS analysis
Procedure, shortened: (§1)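 Recombinant EV71 3C protease (40 µM) incubated with inhibitor at 30 °C in 50 mM Tris, 150 mM NaCl, 1 mM EDTA-2Na, pH 7.0. Free inhibitor and salts removed by three ultrafiltration washes with water (10 kDa cutoff). Analysis by HPLC-ESI-Orbitrap MS with 0.1% formic acid water/acetonitrile mobile phases. Spectra deconvoluted; modification given as adduct-to-unmodified protein peak intensity ratio (I_add/I_pro).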

Enterovirus A71 [14] = assay: Antiviral activity against pseudotyped FY Enterovirus A71 harboring luciferase reporter gene infected in HEK-293T cells in presence of ethanolamine by Bright-Glo Luciferase Assay; type: functional, organism-based
Enterovirus A71 [15] = assay: Antiviral activity against pseudotyped FY Enterovirus A71 harboring luciferase reporter gene infected in HEK-293T cells in presence of lysine by Bright-Glo Luciferase Assay; type: functional, organism-based
Enterovirus A71 [16] = assay: Reversible inhibition of Enterovirus 71 3C protease assessed as recovery of enzyme activity at 10 to 20 equivalent using peptide substrate pre-incubated for 1 hr followed by dilution prior to substrate addition using ultra-filtered sample relative to control
Enterovirus A71 [17] = assay: Binding affinity to Enterovirus 71 3C protease assessed as enzyme-compound covalent adduct formation via Cys147 residue by measuring ratio of peak intensity of covalently modified to unmodified protein at 10 equivalent after 30 mins by HPLC-ESI/MS analysis; procedure, shortened: as §1
Enterovirus A71 [18] = assay: Reversible inhibition of Enterovirus 71 3C protease assessed as recovery of enzyme activity at 10 to 20 equivalent using peptide substrate pre-incubated for 1 hr followed by dialysis and subsequent substrate addition measured up to 72 hrs relative to control; parameters: scale not given: the % may be the effect or the level left

| SMILES | EC50 (Enterovirus A71 [2]) [µM] | Ki [1] [µM] | Activity (RD) [%] | further results |
| --- | --- | --- | --- | --- |
| Cc1cc(C(=O)N[C@@H](Cc2ccc(F)cc2)C(=O)N[C@H](/C=C(/C#N)c2ccsc2)C[C@@H]2CCCNC2=O)no1 | 19.5 | – | – | – |
| Cc1cc(C(=O)N[C@@H](Cc2ccc(F)cc2)C(=O)N[C@H](/C=C(\C#N)c2ccccn2)C[C@@H]2CCCNC2=O)no1 | 0.46 | 0.119 | 100 | inhibition [6]: < 50%; inhibition [7]: 65%; inhibition [8]: inactive |
| Cc1cc(C(=O)N[C@@H](Cc2ccc(F)cc2)C(=O)N[C@H](CC(C#N)c2ccccn2)C[C@@H]2CCCNC2=O)no1 (mixture of isomers) | > 100 | – | 50 | – |
| Cc1cc(C(=O)N[C@@H](Cc2ccc(F)cc2)C(=O)N[C@H](/C=C(\C#N)c2ccc3ccccc3c2)C[C@@H]2CCCNC2=O)no1 | 13 | – | – | – |
| Cc1cc(C(=O)N[C@@H](Cc2ccc(F)cc2)C(=O)N[C@@H](C[C@@H]2CCCNC2=O)C(O)C#N)no1 (stereo partly specified) | – | – | – | inhibition [6]: Active; inhibition [7]: Active |
| Cc1cc(C(=O)N[C@@H](Cc2ccc(F)cc2)C(=O)N[C@H](/C=C(\C#N)C(=O)N(C)C)C[C@@H]2CCCNC2=O)no1 | 0.11 | 0.094 | – | inhibition (Enterovirus A71 [9]): inactive; inhibition (Enterovirus A71 [10]): Active; Activity (Enterovirus A71 [11]): Active; inhibition (Enterovirus A71 [12]): Active; Ratio (Enterovirus A71 [13]): 1; Activity (Enterovirus A71 [14]): Active; Activity (Enterovirus A71 [15]): Active |
| CCOC(=O)C(Br)=C[C@H](C[C@@H]1CCCNC1=O)NC(=O)[C@H](Cc1ccc(F)cc1)NC(=O)c1cc(C)on1 | 0.35 | 0.117 | 100 | – |
| Cc1cc(C(=O)N[C@@H](Cc2ccc(F)cc2)C(=O)N[C@H](C=O)C[C@@H]2CCCNC2=O)no1 | – | – | – | inhibition [6]: < 50%; inhibition [7]: Active |
| Cc1cc(C(=O)N[C@@H](Cc2ccc(F)cc2)C(=O)N[C@H](/C=C(/C#N)c2ccccn2)C[C@@H]2CCCNC2=O)no1 | 2.7 | 0.693 | 90 | – |
| COC(=O)/C=C/[C@H](C[C@@H]1CCCNC1=O)NC(=O)[C@H](Cc1ccc(F)cc1)NC(=O)c1cc(C)on1 | 18.3 | – | – | inhibition [6]: < 50%; inhibition (Enterovirus A71 [3]): Tde; Activity (Enterovirus A71 [16]): inactive; Ratio (Enterovirus A71 [4]): 34 M⁻¹ s⁻¹; Ratio (Enterovirus A71 [17]): > 100; inhibition [7]: < 50%; inhibition (Enterovirus A71 [5]): Active; inhibition [8]: inactive |
| CNC(=O)/C=C/[C@H](C[C@@H]1CCCNC1=O)NC(=O)[C@H](Cc1ccc(F)cc1)NC(=O)c1cc(C)on1 | 21 | – | – | inhibition (Enterovirus A71 [3]): Tde; Ratio (Enterovirus A71 [4]): 46 M⁻¹ s⁻¹; Ratio (Enterovirus A71 [17]): > 100; inhibition (Enterovirus A71 [5]): Active |
| CNC(=O)/C(C#N)=C/[C@H](C[C@@H]1CCCNC1=O)NC(=O)[C@H](Cc1ccc(F)cc1)NC(=O)c1cc(C)on1 | 0.4 | 0.304 | – | Activity (Enterovirus A71 [18]): 50%; inhibition [6]: < 50%; Activity (Enterovirus A71 [16]): Active; Ratio (Enterovirus A71 [13]): 0.1; inhibition [7]: < 50%; inhibition [8]: inactive |
| CCOC(=O)C(Cl)=C[C@H](C[C@@H]1CCCNC1=O)NC(=O)[C@H](Cc1ccc(F)cc1)NC(=O)c1cc(C)on1 | 0.38 | 0.164 | 100 | – |
| COC(=O)C(Br)=C[C@H](C[C@@H]1CCCNC1=O)NC(=O)[C@H](Cc1ccc(F)cc1)NC(=O)c1cc(C)on1 | 0.29 | 0.115 | 100 | – |
| Cc1cc(C(=O)N[C@@H](Cc2ccc(F)cc2)C(=O)N[C@H](/C=C(\C#N)c2ccsc2)C[C@@H]2CCCNC2=O)no1 | 3.1 | 0.516 | – | inhibition [6]: < 50%; inhibition [7]: < 50%; inhibition [8]: inactive |

Further lines, with some results ahead:

| EC50 (Enterovirus A71 [2]) [µM] | SMILES | Ki [1] [µM] | Activity (RD) [%] | further results |
| --- | --- | --- | --- | --- |
| 0.077 | CCCOC(=O)/C(C#N)=C/[C@H](C[C@@H]1CCCNC1=O)NC(=O)[C@H](Cc1ccc(F)cc1)NC(=O)c1cc(C)on1 | 0.0103 | – | – |
| 17 | CCOC(=O)/C=C/[C@H](C[C@@H]1CCCNC1=O)NC(=O)[C@H](Cc1ccc(F)cc1)NC(=O)c1cc(C)on1 | – | – | inhibition (Enterovirus A71 [3]): Tde; Ratio (Enterovirus A71 [4]): 72 M⁻¹ s⁻¹; inhibition (Enterovirus A71 [5]): Active |
| 0.67 | COC(=O)C(Cl)=C[C@H](C[C@@H]1CCCNC1=O)NC(=O)[C@H](Cc1ccc(F)cc1)NC(=O)c1cc(C)on1 | 0.152 | 100 | inhibition [6]: < 50%; inhibition [7]: < 50%; inhibition [8]: inactive |
| > 100 | Cc1cc(C(=O)N[C@@H](Cc2ccc(F)cc2)C(=O)N[C@H](/C=C(\C#N)c2ccccc2)C[C@@H]2CCCNC2=O)no1 | – | – | – |
| > 100 | Cc1cc(C(=O)N[C@@H](Cc2ccc(F)cc2)C(=O)N[C@H](C=C(Cl)C#N)C[C@@H]2CCCNC2=O)no1 | – | 100 | – |
| 0.99 | CCCNC(=O)/C(C#N)=C/[C@H](C[C@@H]1CCCNC1=O)NC(=O)[C@H](Cc1ccc(F)cc1)NC(=O)c1cc(C)on1 | 0.752 | – | – |
| > 100 | COC(=O)C(C#N)C[C@H](C[C@@H]1CCCNC1=O)NC(=O)[C@H](Cc1ccc(F)cc1)NC(=O)c1cc(C)on1 (mixture of isomers) | – | – | – |
| 0.089 | CCCN(C(=O)OC(C)(C)C)C(=O)/C(C#N)=C/[C@H](C[C@@H]1CCCNC1=O)NC(=O)[C@H](Cc1ccc(F)cc1)NC(=O)c1cc(C)on1 | 0.018 | – | – |
| 0.072 | CCOC(=O)/C(C#N)=C/[C@H](C[C@@H]1CCCNC1=O)NC(=O)[C@H](Cc1ccc(F)cc1)NC(=O)c1cc(C)on1 | 0.0131 | – | – |
| > 100 | CC(C#N)=C[C@H](C[C@@H]1CCCNC1=O)NC(=O)[C@H](Cc1ccc(F)cc1)NC(=O)c1cc(C)on1 | – | – | – |
| 0.51 | CCNC(=O)/C(C#N)=C/[C@H](C[C@@H]1CCCNC1=O)NC(=O)[C@H](Cc1ccc(F)cc1)NC(=O)c1cc(C)on1 | 0.332 | – | – |
| > 100 | Cc1cc(C(=O)N[C@@H](Cc2ccc(F)cc2)C(=O)N[C@H](C=C(Br)C#N)C[C@@H]2CCCNC2=O)no1 | – | 100 | – |
| 0.058 | Cc1cc(C(=O)N[C@@H](Cc2ccc(F)cc2)C(=O)N[C@H](/C=C(\C#N)C(=O)OC(C)C)C[C@@H]2CCCNC2=O)no1 | 0.0161 | – | – |

Reference: ChEMBL document CHEMBL4364253, “Application of Dually Activated Michael Acceptor to the Rational Design of Reversible Covalent Inhibitor for Enterovirus 71 3C Protease” (J Med Chem, 2019)
